Assay results from different studies.
In brackets after ≈: the same amount, converted by molar mass.

| SMILES | tested on | test | system | conditions | measurement | result |
| --- | --- | --- | --- | --- | --- | --- |
| CN(C)c1cc(NC(=O)Cc2ccncn2)c(O)c2c1C[C@H]1C[C@H]3[C@H](N(C)C)C(O)=C(C(N)=O)C(=O)[C@@]3(O)C(O)=C1C2=O | Mycobacteroides abscessus | microbial growth, resazurin | ATCC19977 | – | IC50 | 0.59 µg/mL (≈ 0.996 µM) |
| CC(C)/N=c1\cc2n(-c3ccc(Cl)cc3)c3ccccc3nc-2cc1Nc1ccc(Cl)cc1 | Mycobacteroides abscessus | microbial growth | – | clinical isolate | MIC | 3.75 µM (≈ 1.78 µg/mL) |
| CN(C)c1cc(NC(=O)Cc2ccccn2)c(O)c2c1C[C@H]1C[C@H]3[C@H](N(C)C)C(O)=C(C(N)=O)C(=O)[C@@]3(O)C(O)=C1C2=O | Mycobacteroides abscessus | microbial growth, resazurin | ATCC19977 | – | IC50 | 0.67 µg/mL (≈ 1.13 µM) |
| O=C(O)CO/N=c1\cc2n(-c3ccc(Cl)cc3)c3ccccc3nc-2cc1Nc1ccc(Cl)cc1 | Mycobacteroides abscessus | microbial growth | – | clinical isolate | MIC | > 30 µM |
| O=C1CC[C@H](N2Cc3cc(N4CCN(CC5CCN(c6ccc([C@@H]7c8ccc(O)cc8CC[C@@H]7c7ccccc7)cc6)CC5)CC4)ccc3C2=O)C(=O)N1 | T47D | cell growth or viability, ATP luminescence | – | 5 days | GI50 | 0.0045 µM |
| COc1cc(C#CC(=O)C(C)C)ccc1O | Pseudomonas aeruginosa | microbial growth, absorbance | – | 10 µM, 24 h | activity vs control | 94% |
| CCOC(=O)CNC(=O)CO/N=c1\cc2n(-c3ccc(Cl)cc3)c3ccccc3nc-2cc1Nc1ccc(Cl)cc1 | Mycobacteroides abscessus | microbial growth | – | clinical isolate | MIC | > 30 µM |
| COc1cc(C#CC(=O)C2CCCCC2)ccc1O | Pseudomonas aeruginosa | microbial growth, absorbance | – | 10 µM, 24 h | activity vs control | 81% |
| C=CC(=O)NC1CCN(c2ncc3ncnc(Nc4ccc(Oc5ccc6c(c5)ncn6C)c(C)c4)c3n2)CC1 | ONS-76 | cell growth or viability | – | – | EC50 | 0.483 µM |
| CCCCC[C@H](O)CC(=O)CCc1ccc(O)c(OC)c1 | Pseudomonas aeruginosa | microbial growth, absorbance | – | 10 µM, 24 h | activity vs control | 99% |
| CN(C)c1cc(CNCC(C)(C)C)c(O)c2c1C[C@H]1C[C@H]3[C@H](N(C)C)C(O)=C(C(N)=O)C(=O)[C@@]3(O)C(O)=C1C2=O | Mycobacteroides abscessus | microbial growth, resazurin | ATCC19977 | – | IC50 | < 1 µg/mL |
| COc1cc(C#CC(=O)c2cccc(Cl)c2)ccc1O | Pseudomonas aeruginosa | microbial growth, absorbance | – | 10 µM, 24 h | activity vs control | 102% |
| CN(C)c1cc(NC(=O)c2ccccc2)c(O)c2c1C[C@H]1C[C@H]3[C@H](N(C)C)C(O)=C(C(N)=O)C(=O)[C@@]3(O)C(O)=C1C2=O | Mycobacteroides abscessus | microbial growth, resazurin | ATCC19977 | – | IC50 | 13.8 µg/mL (≈ 23.8 µM) |
| O=C(C#Cc1ccc(F)c(F)c1)c1ccc(Cl)cc1 | Pseudomonas aeruginosa | microbial growth, absorbance | – | 100 µM, 24 h | activity vs control | 96% |
| O/N=c1\cc2n(-c3ccc(Cl)cc3)c3ccccc3nc-2cc1Nc1ccc(Cl)cc1 | Mycobacteroides abscessus | microbial growth | – | clinical isolate | MIC | > 30 µM |
